We go through 31 compounds from the M2OR odorant receptor database.

Molecules are shown by their SMILES.
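Further: active if original authors judged signal statistically different from baseline.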

The first experiment has as its target T1, OR5K3 (Homo sapiens) (UniProt A6NET4).
T1 sequence (whole entry): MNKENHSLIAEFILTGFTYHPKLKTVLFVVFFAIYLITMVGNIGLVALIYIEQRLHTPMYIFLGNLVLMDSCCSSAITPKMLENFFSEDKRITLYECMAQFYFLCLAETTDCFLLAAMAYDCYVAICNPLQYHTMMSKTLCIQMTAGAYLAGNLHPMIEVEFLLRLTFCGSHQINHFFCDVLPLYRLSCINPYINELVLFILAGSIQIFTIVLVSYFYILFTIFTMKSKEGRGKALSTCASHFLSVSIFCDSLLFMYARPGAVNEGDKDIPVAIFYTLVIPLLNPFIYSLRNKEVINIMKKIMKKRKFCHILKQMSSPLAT
Conditions: stereoisomer not certain. The method in brief: (§1)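 Transient luciferase assays in mammalian cell lines were common, though methods varied by source. The values come from published papers and their supplementary material, with extra details from the original authors when needed. Responsive refers to a measured signal the original authors judged statistically different from baseline, and non-responsive (inactive) to the remainder.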
Regarding `CCC1OC(C)=C(O)C1=O` (centres undefined), the “odorant receptor agonist call” value was “inactive”.
Same read-out and setting: the same measure for `CCCCC(S)C(C)CO` (centres undefined): “inactive”; for `CC(=O)c1nccnc1C`: “inactive”.

Another experiment concerns the target T2, OR5K4 (Homo sapiens) (UniProt A6NMS3).
T2 sequence (whole entry): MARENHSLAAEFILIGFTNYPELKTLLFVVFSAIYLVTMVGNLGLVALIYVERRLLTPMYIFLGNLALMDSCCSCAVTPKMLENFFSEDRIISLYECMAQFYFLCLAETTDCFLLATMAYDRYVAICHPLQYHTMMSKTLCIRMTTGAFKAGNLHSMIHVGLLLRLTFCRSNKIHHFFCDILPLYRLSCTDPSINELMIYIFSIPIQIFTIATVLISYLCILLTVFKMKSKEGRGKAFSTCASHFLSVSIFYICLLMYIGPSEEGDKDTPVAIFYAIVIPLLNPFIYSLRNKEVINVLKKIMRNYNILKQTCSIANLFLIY
Conditions: stereoisomer not certain. A digest of the protocol: as §1
As to `CC(=O)c1cnccn1`, the “odorant receptor agonist call” value is “inactive”.
On the same count and under the same terms, the same measure for `CCc1nccnc1C(C)=O`: “inactive”; for `CC1=C(O)C(=O)C(C)O1` (centres undefined): “inactive”; for `CCc1nccnc1C`: “inactive”.
On to `CC1CCCCCCCCCCCCC(=O)C1` (centres undefined), for which the “odorant receptor agonist call” value is “inactive”.
Still for that read-out and setting: the same measure for `Cc1cncc(C)n1`: “inactive”.
Consider `CCc1ncc(C)nc1CC`, for which the “odorant receptor agonist call” value is “inactive”.
For the compound `CCCCCC(S)C(C)CO` (centres undefined), the “odorant receptor agonist call” value is “inactive”.
Still for that read-out and setting: in the case of `CCC(S)C(C)CO` (centres undefined) it was “inactive”.
Same read-out and setting: in the case of `CCCCCC(=O)C(C)C(C)=O` (centres undefined) it was “inactive”.
Same read-out and setting: the same measure for `CC(CO)CS` (centres undefined): “inactive”; for `COc1nccnc1C(C)C`: “inactive”.
On to `CCc1nccnc1CC`, for which the “odorant receptor agonist call” value was “inactive”.
For `CC(=O)c1c(C)c([N+](=O)[O-])c(C(C)(C)C)c([N+](=O)[O-])c1C`, the “odorant receptor agonist call” value is “inactive”.
The same measure, in the same setting: in the case of `CC1=C(O)C(=O)OC1C` (centres undefined) it was “inactive”.
Same read-out and setting: the same measure for `CCc1nccnc1OC`: “inactive”; for `CCCCCCC=CCCC=O`: “inactive”.
Same read-out and setting: the same measure for `Cc1nccnc1C`: “inactive”; for `C=Cc1cnccn1`: “inactive”.
On to `Cc1cnc(C)c(C)n1`, for which the “odorant receptor agonist call” value is “inactive”.
Turning to `CC1=NC(C)C(C)S1` (centres undefined), the “odorant receptor agonist call” value is “inactive”.
Take `COc1cnccn1`: the “odorant receptor agonist call” value is “inactive”.
On to `Cc1cnc(C)cn1`, for which the “odorant receptor agonist call” value is “inactive”.
Same read-out and setting: the same measure for `CC1CCc2nccnc21` (centres undefined): “inactive”; for `Cc1cnccn1`: “inactive”.
Same read-out and setting: the same measure for `CCCC(S)CCOC(C)=O` (centres undefined): “inactive”; for `COc1nccnc1CC(C)C`: “inactive”.
Consider `CCC1OC(=O)C(O)=C1C` (centres undefined), for which the “odorant receptor agonist call” value was “inactive”.
On the same count and under the same terms, the same measure for `CCC1OC(C)=C(O)C1=O` (centres undefined): “inactive”; for `CCCCC(S)C(C)CO` (centres undefined): “inactive”; for `CC(=O)c1nccnc1C`: “inactive”.

Another experiment concerns the target T3, OR5L1 (Homo sapiens) (UniProt Q8NGL2).
T3 sequence (whole entry): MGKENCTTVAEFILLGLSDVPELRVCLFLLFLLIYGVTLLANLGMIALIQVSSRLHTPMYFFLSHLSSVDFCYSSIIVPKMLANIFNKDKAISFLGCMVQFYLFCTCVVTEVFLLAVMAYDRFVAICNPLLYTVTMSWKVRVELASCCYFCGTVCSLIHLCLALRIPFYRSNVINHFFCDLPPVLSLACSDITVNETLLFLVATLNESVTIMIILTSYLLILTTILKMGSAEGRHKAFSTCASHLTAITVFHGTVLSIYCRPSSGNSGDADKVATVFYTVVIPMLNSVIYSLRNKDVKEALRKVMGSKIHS
Conditions: stereoisomer not certain. A digest of the protocol:
as §1
With `CC1=C(O)C(=O)C(C)O1` (centres undefined), the “odorant receptor agonist call” value is “inactive”.
Still for that read-out and setting: the same measure for `CC1CCCCCCCCCCCCC(=O)C1` (centres undefined): “inactive”; for `CCCCCC(S)C(C)CO` (centres undefined): “inactive”; for `CCC(S)C(C)CO` (centres undefined): “inactive”.
For `CCCCCC(=O)C(C)C(C)=O` (centres undefined), the “odorant receptor agonist call” value is “inactive”.
Same read-out and setting: the same measure for `CC(CO)CS` (centres undefined): “inactive”; for `CC(=O)c1c(C)c([N+](=O)[O-])c(C(C)(C)C)c([N+](=O)[O-])c1C`: “inactive”; for `CC1=C(O)C(=O)OC1C` (centres undefined): “inactive”.
For the compound `CCCCCCC=CCCC=O`, the “odorant receptor agonist call” value is “inactive”.
Still for that read-out and setting: in the case of `Cc1cnc(C)c(C)n1` it was “inactive”; in that of `CC1=NC(C)C(C)S1` (centres undefined), “inactive”.
On the same count and under the same terms, in the case of `CCCC(S)CCOC(C)=O` (centres undefined) it was “inactive”.
The same measure, in the same setting: the same measure for `CCC1OC(=O)C(O)=C1C` (centres undefined): “inactive”; for `CCC1OC(C)=C(O)C1=O` (centres undefined): “inactive”; for `CCCCC(S)C(C)CO` (centres undefined): “inactive”.
